Tests used:
[1] = test system: Human immunodeficiency virus 1; test: (§1) Antiviral activity against HIV1 pNL4-3 infected in human MT4 cells derived from 10 viral passages with 140 nM A-790742 harboring protease V82V/L and I84V mutation assessed as reduction in viral cytopathogenicity treated 1 hr post infection measured 5 days post infection by MTT assay relative to wild type HIV1 pNL4-3; type: functional
Summary of the method: (§2)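 Selection: MT-4 cells infected with parental pNL4-3 or RF (MOI 0.003, 2 h), then passaged under rising selecting drug whenever supernatant p24 (ELISA) exceeded 10 ng/ml. Passage viruses titred by TCID50 (Spearman-Karber). Assay: 10^6 MT-4 cells infected at MOI 0.003 for 1 h, washed, and seeded at 10^4 cells/well with eight serial dilutions, triplicate, 0.5% DMSO final. Day-5 MTT read-out; EC50 fold-change versus parental wild type.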

[2] = test system: Human immunodeficiency virus 1; test: Antiviral activity against HIV1 isolate 11 infected in human MT4 cells obtained from protease inhibitor-resistant patient harboring protease L10I, I15V, K20R, E21Q, E35D, M36I, N37D, R41K, M46L, I54V, I62V, L63P, A71V, T74D, P79A, V82T, I84V, I85V, L90M, I93L mutation derived from viral passages with Lopinavir assessed as reduction in viral cytopathogenicity treated 1 hr post infection measured …; type: functional
[3] = test system: Human immunodeficiency virus 1; test: as §1, with “RF” for “pNL4-3”, “15” for “10”, “500” for “140”, “M46I, L63P, A71V, V82G” for “V82V/L and I84V”; type: functional; summary of the method: as §2
[4] = test system: Human immunodeficiency virus 1; test: as §1, with “15” for “10”, “560” for “140”, “L33L/F, K45I, V82L,” for “V82V/L and”; type: functional; summary of the method: as §2
[5] = test system: Human immunodeficiency virus 1; test: Antiviral activity against HIV1 clone2 infected in HEK293 cells harboring A-790742-selected protease V82L mutation assessed as reduction in viral replication by luciferase reporter gene assay relative to wild type HIV1 pNL4-3; type: functional
Summary of the method: (§3)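 Single-cycle assay: HEK-293 cells were cotransfected with luciferase-reporter HIV-1 protease clones plus a VSV-G expression vector. After 4 h, cells were replated at 2 × 10⁴/well over serial inhibitor dilutions in triplicate. Pseudovirus collected at 48 h infected fresh HEK-293 (10⁴/well). Luciferase read 48 h later gave % inhibition versus untreated and EC50. Fold change against WT pNL4-3-Luc (clones 1-4) or RF-Luc (clone 5) is the mean of three experiments.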

[6] = test system: Human immunodeficiency virus 1; test: Antiviral activity against HIV1 isolate 4 infected in human MT4 cells obtained from protease inhibitor-resistant patient harboring protease N37T, M46I, Q58E, I64V, T74K, V77I, V82F, L90M mutation derived from viral passages with Lopinavir assessed as reduction in viral cytopathogenicity treated 1 hr post infection measured 5 days post infection by MTT assay relative to wild type HIV1 pNL4-3; type: functional
[7] = test system: Human immunodeficiency virus 1; test: (§4) Antiviral activity against HIV1 P13 infected in human MT4 cells derived from viral passages with A-790742 harboring protease M46I, L63P, A71V, and V82G mutation assessed as reduction in viral cytopathogenicity treated 1 hr post infection measured 5 days post infection by MTT assay relative to wild type HIV1 RF; type: functional
Summary of the method: (§5)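 For the assay, 10⁶ MT-4 cells were infected at MOI 0.003, washed after 1 h, and plated at 10⁴ cells/well with eight serial compound dilutions in triplicate (0.5% DMSO final). MTT cytopathic read-out at day 5; EC50 from dose-response fitting.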

[8] = test system: Human immunodeficiency virus 1; test: Antiviral activity against HIV1 B26 infected in human MT4 cells harboring protease L33F, K45I, M46I, I50V, I54V, A71V, and V82F mutation derived from viral passages with Lopinavir assessed as reduction in viral cytopathogenicity treated 1 hr post infection measured 5 days post infection by MTT assay; type: functional, organism-based; conditions: Human immunodeficiency virus 1, B26, MT4; summary of the method: as §5
[9] = test system: Human immunodeficiency virus 1; test: as §4, with “RF” for “P13”, “from 10” for “from”, “with 160 nM” for “with”, “protease” for “protease M46I, L63P,”, “A71V,” for “A71V, and”; type: functional; summary of the method: as §2
[10] = test system: Human immunodeficiency virus 1; test: (§6) Antiviral activity against HIV1 A17 infected in human MT4 cells harboring protease L10F, V32I, M46I, I47V, Q58E, and I84V mutation derived from viral passages with Lopinavir assessed as reduction in viral cytopathogenicity treated 1 hr post infection measured 5 days post infection by MTT assay; type: functional, organism-based; conditions: Human immunodeficiency virus 1, A17, MT4; summary of the method: as §5
[11] = test system: Human immunodeficiency virus 1; test: Antiviral activity against HIV1 clone3 infected in HEK293 cells harboring A-790742-selected protease L33F, K45I, V82L, and I84V mutation assessed as reduction in viral replication by luciferase reporter gene assay relative to wild type HIV1 pNL4-3; type: functional; summary of the method: as §3
[12] = test system: Human immunodeficiency virus 1; test: Antiviral activity against wild-type HIV1 pNL4-3 infected in human MT4 cells assessed as reduction in viral cytopathogenicity treated 1 hr post infection measured 5 days post infection in presence of 50% human serum by MTT assay; type: functional, organism-based; conditions: Human immunodeficiency virus 1, pNL4-3, MT4
[13] = test system: Human immunodeficiency virus 1; test: as §1, with “5” for “10”, “12” for “140”, “protease” for “protease V82V/L and”; type: functional; summary of the method: as §2
[14] = test system: Human immunodeficiency virus 1; test: as §1, with “7” for “10”, “32” for “140”, “protease” for “protease V82V/L and”; type: functional; summary of the method: as §2
[15] = test system: Human immunodeficiency virus 1; test: Antiviral activity against HIV1 isolate 12 infected in human MT4 cells obtained from protease inhibitor-resistant patient harboring protease L10I, I13V, K20I, E35D, M36I, M46I, I50V, I54V, R57K, I62V, L63P, A71V, V82A, L89V, L90M, Q92K mutation derived from viral passages with Lopinavir assessed as reduction in viral cytopathogenicity treated 1 hr post infection measured 5 days post infection by …; type: functional
[16] = test system: Human immunodeficiency virus 1; test: Antiviral activity against HIV1 clone5 infected in HEK293 cells harboring A-790742-selected protease L63P, A71V, and V82G mutation assessed as reduction in viral replication by luciferase reporter gene assay relative to wild type HIV1 RF; type: functional; summary of the method: as §3
[17] = test system: Human immunodeficiency virus 1; test: Antiviral activity against HIV1 isolate 6 infected in human MT4 cells obtained from protease inhibitor-resistant patient harboring protease L10I, L24I, M46I, I54V, K55R, Q58E, L63P, I64V, A71V, V82A, T91A mutation derived from viral passages with Lopinavir assessed as reduction in viral cytopathogenicity treated 1 hr post infection measured 5 days post infection by MTT assay relative to wild type …; type: functional
[18] = test system: Human immunodeficiency virus 1; test: as §1, with “13” for “10”, “400” for “140”, “V82L,” for “V82V/L and”; type: functional; summary of the method: as §2
[19] = test system: Human immunodeficiency virus 1; test: Antiviral activity against HIV1 isolate 3 infected in human MT4 cells obtained from protease inhibitor-resistant patient harboring protease L10I, E35D, N37D, […], I54V, L63P, A71V, T74P, I84V, L90M, I93L mutation derived from viral passages with Lopinavir assessed as reduction in viral cytopathogenicity treated 1 hr post infection measured 5 days post infection by MTT assay relative to wild type …; type: functional
[20] = test system: Human immunodeficiency virus 1; test: Antiviral activity against HIV1 isolate 2 infected in human MT4 cells obtained from protease inhibitor-resistant patient harboring protease L10I, I15V, G16E, K20R, E35D, M36I, R41K, I54A, R57K, Q61D, A71V, I72R, V82A, L89I, L90M, Q92K mutation derived from viral passages with Lopinavir assessed as reduction in viral cytopathogenicity treated 1 hr post infection measured 5 days post infection by …; type: functional
[21] = test system: Human immunodeficiency virus 1; test: Antiviral activity against HIV1 isolate 8 infected in human MT4 cells obtained from protease inhibitor-resistant patient harboring protease L10I, I13V, L33F, E34Q, R41K, M46I, I54V, K55R, R57K, Q58E, I62V, L63P, A71V, I72I/T, G73S, V82A, I84V, L90M mutation derived from viral passages with Lopinavir assessed as reduction in viral cytopathogenicity treated 1 hr post infection measured 5 days post …; type: functional
[22] = test system: Human immunodeficiency virus 1; test: (§7) Antiviral activity against HIV1 RF infected in human MT4 cells derived from 6 viral passages with 16 nM A-790742 harboring wild-type protease assessed as reduction in viral cytopathogenicity treated 1 hr post infection measured 5 days post infection by MTT assay relative to wild type HIV1 RF; type: functional; summary of the method: as §2
[23] = test system: Human immunodeficiency virus 1; test: Antiviral activity against HIV1 isolate 5 infected in human MT4 cells obtained from protease inhibitor-resistant patient harboring protease L10F, I15V, M46I, L63P, A71V, I72L, V82T, I84V, I85V, L90M mutation derived from viral passages with Lopinavir assessed as reduction in viral cytopathogenicity treated 1 hr post infection measured 5 days post infection by MTT assay relative to wild type HIV1 …; type: functional
[24] = test system: Human immunodeficiency virus 1; test: Antiviral activity against HIV1 isolate 9 infected in human MT4 cells obtained from protease inhibitor-resistant patient harboring protease L10I, I15I/V, K20R, L33F, E35D, M36I, N37D, R41K, K43I, M46I, I54V, I62V, L63P, A71T, I72T, V82A, I84V, L90M, I93L mutation derived from viral passages with Lopinavir assessed as reduction in viral cytopathogenicity treated 1 hr post infection measured 5 days …; type: functional
[25] = test system: Human immunodeficiency virus 1; test: as §6, with “P25” for “A17”, “L10F, G16E,” for “L10F,”, “I47A, H69Y, I84V,” for “I47V, Q58E,”, “T91S” for “I84V”; type: functional, organism-based; conditions: Human immunodeficiency virus 1, P25, MT4; summary of the method: as §5
[26] = test system: Human immunodeficiency virus 1; test: (§8) Antiviral activity against HIV1 P21 infected in human MT4 cells derived from viral passages with A-790742 harboring protease L23I, L33F, K45I, A71A/V, V77I, V82L, and I84V mutation assessed as reduction in viral cytopathogenicity treated 1 hr post infection measured 5 days post infection by MTT assay relative to wild type HIV1 pNL4-3; type: functional; summary of the method: as §5
[27] = test system: Human immunodeficiency virus 1; test: as §1, with “8” for “10”, “50” for “140”, “V82V/L,” for “V82V/L and”; type: functional; summary of the method: as §2
[28] = test system: Human immunodeficiency virus 1; test: as §7, with “pNL4-3” for “RF”, “harboring” for “harboring wild-type”, “protease I84V mutation” for “protease”; type: functional; summary of the method: as §2
[29] = test system: Human immunodeficiency virus 1; test: as §8, with “pNL4-3” for “P21”, “from 21” for “from”, “with 2000 nM” for “with”, “V82L,” for “V82L, and”; type: functional; summary of the method: as §2

COC(=O)N[C@H](C(=O)N[C@H](Cc1ccc(-c2ccccn2)cc1)C[C@H](O)[C@H](Cc1ccccc1)NC(=O)[C@@H](N1CCN(Cc2cccc(C(C)(C)O)n2)C1=O)C(C)(C)C)C(C)(C)C
Ratio EC50 [1]: 46.7
Ratio EC50 [2]: 11
Ratio EC50 [3]: 100
Ratio EC50 [4]: 186.7
Ratio EC50 [5]: 22
Ratio EC50 [6]: 1
Ratio EC50 [7]: 72
EC50 [8]: 22 nM
Ratio EC50 [9]: 32
EC50 [10]: 10 nM
Ratio EC50 [11]: 23
EC50 [12]: 20 nM
Ratio EC50 [13]: 4
Ratio EC50 [14]: 10.7
Ratio EC50 [15]: 1
Ratio EC50 [16]: 72
Ratio EC50 [17]: 1
Ratio EC50 [18]: 133.3
Ratio EC50 [19]: 33
Ratio EC50 [20]: 12
Ratio EC50 [21]: 4
Ratio EC50 [22]: 3.2
Ratio EC50 [23]: 2
Ratio EC50 [24]: 6
EC50 [25]: 45 nM
Ratio EC50 [26]: >2500
Ratio EC50 [27]: 16.7
Ratio EC50 [28]: 5.3
Ratio EC50 [29]: 666.7
